From ChEMBL document CHEMBL5316375, “Discovery of Novel, Selective Prostaglandin EP4 Receptor Antagonists with Efficacy in Cancer Models” (ACS Med Chem Lett, 2023)
Each block holds one compound with its values, some of them ahead of it.

Columns and labels:
[1] = molecular target: Prostaglandin E2 receptor EP4 subtype (Homo sapiens, UniProt P35408); test: Antagonist activity at human EP4 receptor overexpressed in HEK293 cells assessed as inhibition of PGE2-induced cAMP formation preincubated for 15 mins followed by PGE addition and measured after 30 mins by Eu-cAMP tracer based assay; type: functional, cell-based
[2] = molecular target: T1, Prostaglandin E2 receptor EP3 subtype (Homo sapiens, UniProt P43115); test: Antagonist activity at EP3 receptor (unknown origin)
T1 sequence (P43115 whole entry): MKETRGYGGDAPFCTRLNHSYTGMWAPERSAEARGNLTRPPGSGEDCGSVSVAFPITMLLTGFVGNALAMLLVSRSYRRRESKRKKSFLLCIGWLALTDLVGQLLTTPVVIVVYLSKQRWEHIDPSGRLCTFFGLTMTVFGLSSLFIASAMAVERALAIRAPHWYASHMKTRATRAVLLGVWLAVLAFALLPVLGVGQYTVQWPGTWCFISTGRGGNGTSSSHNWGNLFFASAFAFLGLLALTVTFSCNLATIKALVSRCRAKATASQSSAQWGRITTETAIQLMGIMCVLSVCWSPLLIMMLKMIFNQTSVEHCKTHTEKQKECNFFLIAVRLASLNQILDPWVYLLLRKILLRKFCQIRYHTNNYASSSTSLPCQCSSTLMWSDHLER

[3] = molecular target: Voltage-gated inwardly rectifying potassium channel KCNH2 (Homo sapiens, UniProt Q12809); test: Inhibition of hERG; type: toxicity
[4] = AUC (0 to infinity) in Sprague-Dawley rat at 10 mg/kg, po; type: ADME, organism-based; parameters: dose 10 mg/kg, route po; details: in vivo
[5] = Microsomal stability in human liver microsomes assessed as half life at 1 uM measured for 60 mins by LC-MS/MS analysis; type: ADME, Microsome
[6] = molecular target: T1, Prostaglandin E2 receptor EP3 subtype; test: Displacement of [3H]-PGE2 from EP3 receptor membrane (unknown origin) measured after 2 hrs by Microscint-O scintillation counting analysis; type: cell membranes
[7] = Plasma protein binding in human at 1 uM incubated for 6 hrs by LC-MS/MS analysis; type: ADME, cell-free
[8] = Tmax at Sprague-Dawley rat at 10 mg/kg, po; type: ADME, organism-based; details: in vivo
[9] = molecular target: T2, Prostaglandin E2 receptor EP1 subtype (Homo sapiens, UniProt P34995); test: Antagonist activity at EP1 receptor (unknown origin)
T2 sequence (P34995 whole entry): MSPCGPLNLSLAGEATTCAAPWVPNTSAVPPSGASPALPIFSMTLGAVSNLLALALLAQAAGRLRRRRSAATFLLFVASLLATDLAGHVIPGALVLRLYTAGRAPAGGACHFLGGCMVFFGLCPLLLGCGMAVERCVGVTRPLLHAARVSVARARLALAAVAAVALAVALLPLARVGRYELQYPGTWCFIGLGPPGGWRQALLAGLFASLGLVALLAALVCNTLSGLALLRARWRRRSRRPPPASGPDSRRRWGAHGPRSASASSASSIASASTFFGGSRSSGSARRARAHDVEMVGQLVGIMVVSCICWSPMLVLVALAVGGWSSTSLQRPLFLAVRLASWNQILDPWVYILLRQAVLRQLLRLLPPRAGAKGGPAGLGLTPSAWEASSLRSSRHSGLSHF

[10] = Plasma protein binding in mouse assessed as parent compound remaining at 1 uM incubated for 6 hrs by LC-MS/MS analysis; type: ADME, cell-free
[11] = Half life in Sprague-Dawley rat at 1 mg/kg, iv; type: ADME, organism-based; details: in vivo
[12] = Clearance in Sprague-Dawley rat at 1 mg/kg, iv; type: ADME, organism-based; details: in vivo
[13] = Toxicity in BALB/c mouse allografted with CT26 cells assessed as body weight loss at 75 to 150 mg/kg, po qd administered for 11 days and measured every 2 to 3 days; type: organism-based; details: in vivo, 264 h, dose 75-150 mg/kg, time 11 day
Procedure, shortened: (§1)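 CT-26 tumors in BALB/c mice grown to 100–200 mm3, then animals randomized (n = 6/group). Dosing was oral, once daily for 11 days, in vehicle 0.5% carboxymethylcellulose sodium in PBS. Groups: vehicle, 75 or 150 mg/kg, or E7046 150 mg/kg. Tumor volume, TGI versus vehicle, body weight and day-11 tumor weight were recorded, with Dunnett's test versus vehicle.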

[14] = AUC (0 to t) in Sprague-Dawley rat at 10 mg/kg, po; type: ADME, organism-based; parameters: dose 10 mg/kg, route po; details: in vivo
[15] = Microsomal stability in mouse liver microsomes assessed as half life at 1 uM measured for 60 mins by LC-MS/MS analysis; type: ADME, Microsome
[16] = Cmax in Sprague-Dawley rat at 1 mg/kg, iv; type: ADME, organism-based; parameters: dose 1 mg/kg, route iv; details: in vivo
[17] = Cmax in Sprague-Dawley rat at 10 mg/kg, po; type: ADME, organism-based; parameters: dose 10 mg/kg, route po; details: in vivo
[18] = Half life in Sprague-Dawley rat at 10 mg/kg, po; type: ADME, organism-based; details: in vivo
[19] = Plasma protein binding in mouse at 1 uM incubated for 6 hrs by LC-MS/MS analysis; type: ADME, cell-free
[20] = AUC (0 to infinity) in Sprague-Dawley rat at 1 mg/kg, iv; type: ADME, organism-based; parameters: dose 1 mg/kg, route iv; details: in vivo
[21] = Toxicity in BALB/c mouse allografted with CT26 cells assessed as reduction in body weight at 75 to 150 mg/kg, po administered daily for 21 days and measured every 2 to 3 days in presence of 300 mg/kg capecitabine; type: organism-based; details: in vivo, 504 h, dose 75-150 mg/kg, time 21 day
Procedure, shortened: (§2)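 CT-26 tumors in BALB/c mice (n = 6/group) dosed orally once daily from day 8 after implantation until day 21, in vehicle 0.5% carboxymethylcellulose sodium. Groups: vehicle, capecitabine 300 mg/kg alone, or capecitabine 300 mg/kg plus EP4 antagonist at 75 or 150 mg/kg. Tumor volume, TGI versus vehicle, body weight and tumor weight were recorded, with Dunnett's test.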

[22] = Volume of distribution at steady state in Sprague-Dawley rat at 1 mg/kg, iv; type: ADME, organism-based; details: in vivo, read-out: Vdss
[23] = molecular target: T2, Prostaglandin E2 receptor EP1 subtype; test: Displacement of [3H]-PGE2 from EP1 receptor membrane (unknown origin) measured after 2 hrs by Microscint-O scintillation counting analysis; type: cell membranes
[24] = Plasma protein binding in rat at 1 uM incubated for 6 hrs by LC-MS/MS analysis; type: ADME, cell-free
[25] = molecular target: T3, Prostaglandin E2 receptor EP2 subtype (Homo sapiens, UniProt P43116); test: Displacement of [3H]-PGE2 from EP2 receptor membrane (unknown origin) measured after 2 hrs by Microscint-O scintillation counting analysis; type: cell membranes
[26] = AUC (0 to t) in Sprague-Dawley rat at 1 mg/kg, iv; type: ADME, organism-based; parameters: dose 1 mg/kg, route iv; details: in vivo
[27] = Oral bioavailability in Sprague-Dawley rat at 10 mg/kg; type: ADME, organism-based; details: in vivo
[28] = molecular target: T3, Prostaglandin E2 receptor EP2 subtype; test: Antagonist activity at EP2 receptor (unknown origin)
[29] = Plasma protein binding in human assessed as parent compound remaining at 1 uM incubated for 6 hrs by LC-MS/MS analysis; type: ADME, cell-free
[30] = Plasma protein binding in rat assessed as parent compound remaining at 1 uM incubated for 6 hrs by LC-MS/MS analysis; type: ADME, cell-free
[31] = Microsomal stability in rat liver microsomes assessed as half life at 1 uM measured for 60 mins by LC-MS/MS analysis; type: ADME, Microsome
CT26 [32] = test: Antitumor activity against mouse CT26 cells allografted in BALB/c mouse assessed as mean tumor volume at 300 mg/kg, po qd administered for 21 days starting from day 8 post tumor implantation measured once for every 2 or 3 days (reference value: 2036.95 +/- 333.12 mm3); type: functional; details: time 21 day; procedure, shortened: as §2
CT26 [33] = test: Antitumor activity against mouse CT26 cells allografted in BALB/c mouse assessed as tumor growth inhibition at 300 mg/kg, po qd administered for 21 days starting from day 8 post tumor implantation measured once for every 2 or 3 days relative to control; type: functional; details: CT26, 504 h, time 21 day, read-out: TGI; procedure, shortened: as §2
[34] = Toxicity in BALB/c mouse allografted with CT26 cells assessed as effect on body weight at 300 mg/kg, po administered daily for 21 days and measured every 2 to 3 days; type: organism-based; details: in vivo, 504 h, time 21 day; procedure, shortened: as §2
CT26 [35] = test: Antitumor activity against mouse CT26 cells allografted in BALB/c mouse assessed as tumor growth inhibition at 150 mg/kg, po qd administered every day for 11 days measured for every 2 or 3 days relative to control; type: functional; details: CT26, 264 h, time 11 day, read-out: TGI; procedure, shortened: as §1
CT26 [36] = test: Antitumor activity against mouse CT26 cells allografted in BALB/c mouse assessed as mean tumor volume at 150 mg/kg, po qd administered every day for 11 days measured for every 2 or 3 days (reference value: 2145.58 +/- 152.9 mm3); type: functional; details: time 11 day; procedure, shortened: as §1

T3 sequence (P43116 whole entry): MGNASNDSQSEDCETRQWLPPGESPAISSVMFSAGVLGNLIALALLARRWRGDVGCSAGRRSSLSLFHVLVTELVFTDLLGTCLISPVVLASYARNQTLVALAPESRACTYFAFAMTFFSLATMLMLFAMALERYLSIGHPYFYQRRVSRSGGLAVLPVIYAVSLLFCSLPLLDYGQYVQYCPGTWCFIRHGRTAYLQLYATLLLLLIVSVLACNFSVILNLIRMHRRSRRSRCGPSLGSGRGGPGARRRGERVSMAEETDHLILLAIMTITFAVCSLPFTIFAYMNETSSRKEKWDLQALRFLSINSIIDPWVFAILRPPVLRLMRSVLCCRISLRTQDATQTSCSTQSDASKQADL
Prostaglandin E2 receptor EP4 subtype, sequence (P35408 whole entry): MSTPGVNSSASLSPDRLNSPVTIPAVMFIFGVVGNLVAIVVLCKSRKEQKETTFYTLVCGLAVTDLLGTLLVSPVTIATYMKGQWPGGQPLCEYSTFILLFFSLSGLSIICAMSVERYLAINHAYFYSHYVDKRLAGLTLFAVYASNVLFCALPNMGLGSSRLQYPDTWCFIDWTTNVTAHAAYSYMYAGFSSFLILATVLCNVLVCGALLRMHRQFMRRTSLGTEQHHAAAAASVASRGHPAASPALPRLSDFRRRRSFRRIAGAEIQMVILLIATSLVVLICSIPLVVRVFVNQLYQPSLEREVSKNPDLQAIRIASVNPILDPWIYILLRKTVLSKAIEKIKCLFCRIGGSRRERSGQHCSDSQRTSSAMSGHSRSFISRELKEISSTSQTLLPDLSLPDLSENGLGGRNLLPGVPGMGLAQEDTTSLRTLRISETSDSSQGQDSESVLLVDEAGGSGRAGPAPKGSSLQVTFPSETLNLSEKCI
Voltage-gated inwardly rectifying potassium channel KCNH2, sequence (Q12809 whole entry): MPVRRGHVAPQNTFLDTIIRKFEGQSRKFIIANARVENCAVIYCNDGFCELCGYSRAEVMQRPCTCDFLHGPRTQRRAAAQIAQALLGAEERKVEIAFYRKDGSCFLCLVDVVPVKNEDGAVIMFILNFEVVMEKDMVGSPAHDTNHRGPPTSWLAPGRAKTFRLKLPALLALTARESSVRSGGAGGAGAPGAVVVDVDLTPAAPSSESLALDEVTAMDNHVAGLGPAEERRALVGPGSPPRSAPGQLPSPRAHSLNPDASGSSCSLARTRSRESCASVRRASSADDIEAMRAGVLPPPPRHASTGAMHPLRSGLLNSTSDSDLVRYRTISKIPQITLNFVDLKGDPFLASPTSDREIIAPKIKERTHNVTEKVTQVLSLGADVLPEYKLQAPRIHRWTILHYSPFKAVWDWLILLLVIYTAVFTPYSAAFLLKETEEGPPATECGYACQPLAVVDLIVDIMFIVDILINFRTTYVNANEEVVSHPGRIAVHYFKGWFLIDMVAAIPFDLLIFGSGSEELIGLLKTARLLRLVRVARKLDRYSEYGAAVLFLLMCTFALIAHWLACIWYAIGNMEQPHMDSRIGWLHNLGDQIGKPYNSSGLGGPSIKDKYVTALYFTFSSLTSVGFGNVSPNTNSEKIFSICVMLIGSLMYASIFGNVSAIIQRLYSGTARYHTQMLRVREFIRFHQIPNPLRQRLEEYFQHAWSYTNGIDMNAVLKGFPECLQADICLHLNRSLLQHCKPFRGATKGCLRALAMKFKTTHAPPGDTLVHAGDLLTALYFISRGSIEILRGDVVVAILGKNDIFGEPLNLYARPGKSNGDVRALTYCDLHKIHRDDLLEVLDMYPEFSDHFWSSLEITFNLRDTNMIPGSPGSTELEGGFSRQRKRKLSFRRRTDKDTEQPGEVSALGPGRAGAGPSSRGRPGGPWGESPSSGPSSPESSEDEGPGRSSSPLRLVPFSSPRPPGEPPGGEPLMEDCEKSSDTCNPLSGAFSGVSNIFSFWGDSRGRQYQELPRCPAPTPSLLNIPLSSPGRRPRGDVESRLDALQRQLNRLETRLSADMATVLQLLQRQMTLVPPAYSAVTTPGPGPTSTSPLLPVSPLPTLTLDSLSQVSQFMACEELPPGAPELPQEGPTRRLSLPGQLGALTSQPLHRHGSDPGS

Structure (SMILES): COc1ccc(Br)cc1S(=O)(=O)NC(=O)/C=C/c1ccccc1Cc1ccc2ccccc2c1
IC50 [2]: 33 nM

Structure (SMILES): CCCCCOC(=O)Nc1nc(=O)n([C@@H]2O[C@H](C)[C@@H](O)[C@H]2O)cc1F [CAPECITABINE]
Activity (CT26 [32]): 707.13 mm3
inhibition in vivo at 300 mg/kg (CT26 [33]): 67.9%
Activity [34]: Non-Toxic

Structure (SMILES): C[C@H](NC(=O)c1c(C(F)F)nn(C)c1Oc1cccc(C(F)(F)F)c1)c1ccc(C(=O)O)cc1 [PALUPIPRANT]
inhibition in vivo at 150 mg/kg (CT26 [35]): 25.9%
Activity (CT26 [36]): 1619.76 mm3

Now from value to compound, other results behind:

IC50 [1]: > 10 µM
Structure (SMILES): C[C@H](NC(=O)c1c(Nc2cccc(C(F)(F)F)c2)c2ccccc2n1C)c1ccc(C(N)=O)cc1

AUC(0-inf) [4]: 25700 ng·h/mL
half-life at 1 µM [5]: 24.3 min
Ki [6]: > 6.4 µM
PPB [7]: 99.68%
Tmax [8]: 30 min
IC50 [9]: > 10 µM
residual activity [10]: 70.47%
IC50 [2]: > 10000 nM
half-life [11]: 84 min
clearance [12]: 4.95 mL/min/kg
AUC(0-t) [14]: 25700 ng·h/mL
half-life at 1 µM [15]: 98.6 min
Cmax [16]: 4630 ng/mL
Cmax [17]: 8240 ng/mL
half-life [18]: 162 min
PPB [19]: 99.66%
AUC(0-inf) [20]: 3420 ng·h/mL
Vd [22]: 0.41 L/kg
Ki [23]: > 9.6 µM
PPB [24]: 99.73%
Ki [25]: > 8.8 µM
AUC(0-t) [26]: 3380 ng·h/mL
bioavailability [27]: 76.1%
IC50 [28]: > 10 µM
residual activity [29]: 83.02%
residual activity [30]: 88.79%
half-life at 1 µM [31]: 260 min
Structure (SMILES): C[C@H](NC(=O)c1c(Nc2cccc(C(F)(F)F)c2)c2ccccc2n1C)c1ccc(C(=O)O)cc1
IC50 [3]: > 40 µM
Activity [13]: Non-Toxic
Activity [21]: Non-Toxic

Ki [6]: > 6.4 µM
Ki [23]: > 9.6 µM
Ki [25]: > 8.8 µM
Structure (SMILES): Cn1c(C(=O)NC2(c3ccc(C(=O)O)cc3)CC2)c(Nc2cccc(C(F)(F)F)c2)c2ccccc21
